Series [1] concerns Rattus norvegicus. Nature of the series: Distribution of the radio labelled compound in cerebellum of rat brain after intravenous administration in absence of blocker after 60 min. Type of series: ADME, organism-based. The conditions noted are these: in vivo, 1 h. A digest of the protocol:
(§1)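 Male Sprague–Dawley rats (200–250 g), ketamine/xylazine anesthesia, tail-vein cannula. Blocker (4 mg/kg) or nothing given 15 min before iv [123I]ZIET in 10% ethanol/saline. Killed 60 min post-tracer.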

Series [2] has as its system Rattus norvegicus. Nature of the series: Distribution of the radio labelled compound in cerebellum of rat brain after intravenous administration in presence of reboxetine after 60 min. The class given is ADME, organism-based. The conditions noted are these: in vivo, 1 h. A digest of the protocol:
(§2)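 Male Sprague–Dawley rats (200–250 g) under ketamine/xylazine anaesthesia with tail-vein cannulas. Blocker or none given 15 min before ~20 μCi [123I] tracer iv in 0.2 mL 10% ethanol/saline; blocker dose 4 mg/kg.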

For series [3], the system named is Rattus norvegicus. Nature of the series: Distribution of the radio labelled compound in blood of rat brain after intravenous administration in presence of RTI-113 after 60 min. The class given is ADME, organism-based. The conditions noted are these: in vivo, 1 h. In a few lines:
as §1

Series [4] deals with Rattus norvegicus. The series can be described thus: Distribution in cerebellum of rat brain after intravenous administration by using [123I]ZIET after 30 min. The class given is ADME, organism-based. The conditions noted are these: in vivo, 0.5 h. In a few lines: (§3)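 Male Sprague–Dawley rats (200–250 g), fed ad libitum, given ~20 μCi radiotracer iv via tail-vein cannula in 0.2 mL 10% ethanol/saline under ketamine/xylazine im anesthesia. Killed at 5, 30, 60 or 120 min (n = 5; n = 4 at 120 min). Brain regions dissected, weighed, gamma-counted with dose standards, decay-corrected; mean %ID/g ± SE.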

Series [5] can be described thus: Ratio of radioactivity in occipital cortex of rat brain to that of rat cerebellum after intravenous administration after 60 min. Type of series: functional. In a few lines: (§4)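 Male Sprague–Dawley rats (200–250 g) given ~20 μCi [123I] tracer iv in 0.2 mL 10% ethanol/saline under ketamine/xylazine; killed at 5, 30, 60, 120 min (n = 5; n = 4 at 120 min). Brain regions dissected, gamma counted, decay-corrected to %ID/g; regional uptake divided by cerebellum.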

Series [6] concerns Rattus norvegicus. Nature of the series: Distribution of the radio labelled compound in hippocampus of rat brain after intravenous administration in presence of RTI-113 after 60 min. The conditions noted are these: in vivo, 1 h. Type of series: ADME, organism-based. A digest of the protocol:
as §2

Series [7] can be described thus: Ratio of radioactivity in hypothalamus of rat brain to that of rat cerebellum after intravenous administration after 60 min. The class given is functional. A digest of the protocol: as §4
Series [8] has as its system Rattus norvegicus. Nature of the series: Distribution of the radio labelled compound in thyroid of rat brain after intravenous administration in presence of citalopram after 60 min. The conditions noted are these: in vivo, 1 h. Type of series: ADME, organism-based, Thyroid gland. In a few lines: as §2
Series [9] is described as follows: Ratio of radioactivity in brainstem of rat brain to that of rat cerebellum after intravenous administration after 60 min. The class given is functional. A digest of the protocol: as §4
Series [10] concerns Rattus norvegicus. Nature of the series: Distribution in brainstem of rat brain after intravenous administration by using [123I]ZIET after 60 min. The class given is ADME, organism-based. The conditions noted are these: in vivo, 1 h. In a few lines:
as §3

Series [11] deals with Rattus norvegicus. Nature of the series: Distribution in cerebellum of rat brain after intravenous administration by using [123I]ZIET after 60 min. Type of series: ADME, organism-based. The conditions noted are these: in vivo, 1 h. A digest of the protocol: as §3
The test system of series [12] is Rattus norvegicus. Nature of the series: Distribution in hippocampus of rat brain after intravenous administration by using [123I]ZIET after 120 min. The class given is ADME, organism-based. The conditions noted are these: in vivo, 2 h. In a few lines: as §3
For series [13], the system named is Rattus norvegicus. Nature of the series: Distribution in striatum of rat brain after intravenous administration by using [123I]ZIET after 60 min. The conditions noted are these: in vivo, 1 h. Type of series: ADME, organism-based. In a few lines: as §3
Series [14] is described as follows: Ratio of radioactivity in brainstem of rat brain to that of rat cerebellum after intravenous administration after 5 min. Type of series: functional. In a few lines: as §4
Series [15] is described as follows: Ratio of radioactivity in frontal cortex of rat brain to that of rat cerebellum after intravenous administration after 120 min. The class given is functional. A digest of the protocol:
as §4

The test system of series [16] is Rattus norvegicus. Nature of the series: Distribution in striatum of rat brain after intravenous administration by using [123I]ZIET after 120 min. Type of series: ADME, organism-based. The conditions noted are these: in vivo, 2 h. A digest of the protocol: as §3
The nature of series [17]: Ratio of radioactivity in hippocampus of rat brain to that of rat cerebellum after intravenous administration after 30 min. Type of series: functional. A digest of the protocol:
as §4

For series [18], the system named is Rattus norvegicus. The series can be described thus: Distribution in rest of rat brain after intravenous administration by using [123I]ZIET after 5 min. Type of series: ADME, organism-based. The conditions noted are these: in vivo. A digest of the protocol: as §3
Series [19] concerns Rattus norvegicus. The series can be described thus: Distribution in hypothalamus of rat brain after intravenous administration by using [123I]ZIET after 60 min. Type of series: ADME, organism-based. The conditions noted are these: in vivo, 1 h. In a few lines: as §3
The test system of series [20] is Rattus norvegicus. The series can be described thus: Distribution of the radio labelled compound in cerebellum of rat brain after intravenous administration in presence of citalopram after 60 min. The class given is ADME, organism-based. The conditions noted are these: in vivo, 1 h. A digest of the protocol:
as §2

SMILES strings stand for the structures.

As for `COC(=O)C1C(c2ccc(/C=C\[123I])cc2)CC2CCC1N2C` (stereo not given), the Activity with Rattus norvegicus [1] worked out at 0.15; in the series on Rattus norvegicus [2], 0.15; in the series with Rattus norvegicus [3], 0.24; with Rattus norvegicus [4] it was 0.42; with Rattus norvegicus [6] it was 0.42; in the series with Rattus norvegicus [8], 0.93. Further, the Activity is given as 0.54 in the series with Rattus norvegicus [10]; 0.27 in the series with Rattus norvegicus [11]; 0.47 in the series on Rattus norvegicus [12]; 0.71 in the series with Rattus norvegicus [13]; 0.52 in the series with Rattus norvegicus [16]; 0.38 with Rattus norvegicus [18]. In addition, the Activity stood at 0.69 with Rattus norvegicus [19] and 0.1 in the series with Rattus norvegicus [20]. Also, the Ratio in series [5] is on record as 2.3; in series [7], 2.6; in [9], 2; in series [14], 1; in series [15] it was 3.4; in series [17], 1.7.

Source of the values: ChEMBL document CHEMBL1149321, “Synthesis, radiosynthesis, and biological evaluation of carbon-11 and iodine-123 labeled 2beta-carbomethoxy-3beta-[4'-((Z)-2-haloethenyl)phenyl]tropanes: candidate radioligands for in vivo imaging of the serotonin transporter” (J Med Chem, 2004).
